# Assay results reported in ChEMBL document CHEMBL1275286, “Synthesis of the steroidal glycoside (25R)-3β,16β-diacetoxy-12,22-dioxo-5α-cholestan-26-yl β-D-glucopyranoside and its anti-cancer properties on cervicouterine HeLa, CaSki, and ViBo cells” (Eur J Med Chem, 2010).
# Activity calls are given as the source filed them. No cut-off for these calls is given here.
# Columns and labels:
# Ca-Ski [1] = assay: Cytotoxicity against human CaSki cells assessed as LDH release at IC50 after 24 hrs by spectrophotometry; format: functional
# Method in brief: (§1)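 7500 cells/well grown 24 h, then exposed for 24 h to the line's IC50 concentration or to ethanol (10 μL/mL). LDH in the supernatant read by INT-formazan at 500 nm, expressed against Triton X-100 lysis set as 100%. Mean ± S.D. of three independent experiments with three repetitions; Student's t-test.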
# Ca-Ski [2] = assay: Induction of apoptosis in human CaSki cells assessed as DNA fragmentation at IC50 after 24 hrs by TUNEL assay; format: functional, cell-based
# Method in brief: (§2)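 Cells on coverslips treated at IC50 for 24 h, with ethanol (10 μL/mL) as control. Fixed in 2% formaldehyde 20 min, permeabilized with 0.05% Triton X-100 for 5 min at 4 °C. TdT labeling with biotin-dUTP for 1 h at 37 °C, detected with rhodamine-streptavidin, DAPI counterstain. Fluorescence microscopy; representative of three independent assays.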
# ViBo [3] = assay: Induction of apoptosis in human ViBo cells assessed as DNA fragmentation at IC50 after 24 hrs by TUNEL assay; format: functional, cell-based; method in brief: as §2
# HeLa [4] = assay: Induction of apoptosis in human HeLa cells assessed as DNA fragmentation at IC50 after 24 hrs by TUNEL assay; format: functional, cell-based; method in brief: as §2
# ViBo [5] = assay: Induction of apoptosis in human ViBo cells assessed as caspase 3 activation at 65 uM after 24 hrs by immunocytochemistry; format: functional, cell-based
# Method in brief: (§3)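 Seeded at […] in RPMI-1640 with 5% NCS for 24 h, then treated with 42 or 65 μM. Fixed in formaldehyde, permeabilized in 0.5% Triton X-100, blocked. Rabbit polyclonal anti-active caspase-3 (1:50), then FITC goat anti-rabbit (1:200), DAPI counterstain. Epifluorescence microscopy; representative of three independent assays.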
# ViBo [6] = assay: Induction of apoptosis in human ViBo cells assessed as caspase 3 activation at 42 uM after 24 hrs by immunocytochemistry; format: functional, cell-based; method in brief: as §3
# Ca-Ski [7] = assay: Induction of apoptosis in human CaSki cells assessed as caspase 3 activation at 42 uM after 24 hrs by immunocytochemistry; format: functional, cell-based; method in brief: as §3
# Ca-Ski [8] = assay: Induction of apoptosis in human CaSki cells assessed as caspase 3 activation at 65 uM after 24 hrs by immunocytochemistry; format: functional, cell-based; method in brief: as §3
# HeLa [9] = assay: Induction of apoptosis in human HeLa cells assessed as caspase 3 activation at 42 uM after 24 hrs by immunocytochemistry; format: functional, cell-based; method in brief: as §3
# ViBo [10] = assay: Induction of apoptosis in human ViBo cells assessed as chromatin condensation at 42 uM after 24 hrs by DAPI staining; format: functional, cell-based
# HeLa [11] = assay: Induction of apoptosis in human HeLa cells assessed as caspase 3 activation at 65 uM after 24 hrs by immunocytochemistry; format: functional, cell-based; method in brief: as §3
# HeLa [12] = assay: Induction of apoptosis in human HeLa cells assessed as chromatin condensation at 65 uM after 24 hrs by DAPI staining; format: functional, cell-based
# Ca-Ski [13] = assay: Induction of apoptosis in human CaSki cells assessed as chromatin condensation at 65 uM after 24 hrs by DAPI staining; format: functional, cell-based
# [14] = Cell cycle arrest in human ViBo cells assessed as accumulation at G1 phase at 65 uM after 24 hrs by flow cytometry; format: functional, cell-based; details: 42 uM, in the assay text read “at 42 uM” for “at 65 uM”
# Method in brief: (§4)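 Seeded at 10^5 cells/mL and grown 24 h, then exposed to 42 or 65 μM for 24 h, with ethanol as control. Harvested with versene, fixed and permeabilized in 50% methanol/PBS, treated with RNase (2.5 U/mL), stained with propidium iodide (0.2 μg/mL). Flow cytometry gave % DNA distribution by phase; Student's t-test versus ethanol.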
# Ca-Ski [15] = assay: Cell cycle arrest in human CaSki cells assessed as accumulation at G2/M phase at 65 uM after 24 hrs by flow cytometry; format: functional, cell-based; method in brief: as §4
# [16] = Cell cycle arrest in human ViBo cells assessed as accumulation at G1 phase at 42 uM after 24 hrs by flow cytometry; format: functional, cell-based; method in brief: as §4
# HeLa [17] = assay: Cell cycle arrest in human HeLa cells assessed as accumulation at S phase at 65 uM after 24 hrs by flow cytometry; format: functional, cell-based; method in brief: as §4
# Ca-Ski [18] = assay: Cell cycle arrest in human CaSki cells assessed as accumulation at G2/M phase at 42 uM after 24 hrs by flow cytometry; format: functional, cell-based; details: 65 uM, in the assay text read “at 65 uM” for “at 42 uM”; method in brief: as §4
# HeLa [19] = assay: Cell cycle arrest in human HeLa cells assessed as accumulation at S phase at 42 uM after 24 hrs by flow cytometry; format: functional, cell-based; details: 65 uM, in the assay text read “at 65 uM” for “at 42 uM”; method in brief: as §4
# [20] = Cytotoxicity against human ViBo cells assessed as LDH release at IC50 after 24 hrs by spectrophotometry; format: functional; method in brief: as §1
# HeLa [21] = assay: Cytotoxicity against human HeLa cells assessed as LDH release at IC50 after 24 hrs by spectrophotometry; format: functional; method in brief: as §1
# Ca-Ski [22] = assay: Antiproliferative activity human CaSki cells after 24 hrs by crystal violet staining; format: functional, cell-based
# Method in brief: (§5)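 Cells kept in RPMI-1640 with 5% newborn calf serum, 37 °C, 5% CO2, in exponential growth. 7500 cells/well seeded and grown 24 h, then exposed to a range of concentrations with ethanol as vehicle (1% in controls). Crystal violet staining after 24 h, absorbance at 590 nm; IC50 from dose–response curves.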
# [23] = (§6) Antiproliferative activity human ViBo cells after 24 hrs by crystal violet staining; format: functional, cell-based; method in brief: as §5
# ViBo [24] = assay: as §6; format: functional, cell-based; method in brief: as §5
# HeLa [25] = assay: Antiproliferative activity human HeLa cells after 24 hrs by crystal violet staining; format: functional, cell-based; method in brief: as §5
# [26] = Antiproliferative activity non-tumor human cervical fibroblast at 65 uM after 24 hrs by crystal violet staining
# Method in brief: (§7)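 Primary fibroblasts from hysterectomy cervix explants of patients without malignant disease. Tissue digested with 0.05% trypsin at 37 °C, cultured in RPMI-1640 with 10% NCS, adherent cells subcultured. Exposed to 42 or 65 μM, with 1% ethanol in controls. Cell number by crystal violet staining.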
# [27] = Antiproliferative activity non-tumor human cervical fibroblast at 42 uM after 24 hrs by crystal violet staining; method in brief: as §7
# [28] = Effect on enriched human lymphocyte proliferation at 42 uM after 72 hrs by CSFE staining; format: cell-based
# Method in brief: (§8)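 PBMCs from healthy donors' heparinized blood isolated on a Hypaque gradient; adherent cells removed after 1 h. Labeled with 12 μM CFSE (final) for 15 min at room temperature, quenched with NCS, washed. Plated at 2×10^5 cells/well, unstimulated, PHA-stimulated or treated (42 or 65 μM), five replicates, 72 h at 37 °C.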
# [29] = Effect on enriched human lymphocyte proliferation at 65 uM after 72 hrs by CSFE staining; format: cell-based; method in brief: as §8
# [30] = Cytotoxicity against human lymphocytes assessed as LDH release at IC50 after 72 hrs by spectrophotometry; details: lymphocyte
smiles,measurement,setting,value
CC(=O)O[C@H]1CC[C@@]2(C)[C@@H](CC[C@@H]3[C@@H]2CC(=O)[C@]2(C)[C@@H]([C@H](C)C(=O)CC[C@@H](C)CO)[C@@H](OC(C)=O)C[C@@H]32)C1,Activity,Ca-Ski [1],28%
CC(=O)O[C@H]1CC[C@@]2(C)[C@@H](CC[C@@H]3[C@@H]2CC(=O)[C@]2(C)[C@@H]([C@H](C)C(=O)CC[C@@H](C)CO[C@@H]4O[C@H](CO)[C@@H](O)[C@H](O)[C@H]4O)[C@@H](OC(C)=O)C[C@@H]32)C1,Activity,Ca-Ski [2],Active
same,Activity,ViBo [3],Active
same,Activity,HeLa [4],Active
same,Activity,ViBo [5],Active
same,Activity,ViBo [6],Active
same,Activity,Ca-Ski [7],Active
same,Activity,Ca-Ski [8],Active
same,Activity,HeLa [9],Active
same,Activity,ViBo [10],Active
same,Activity,HeLa [11],Active
same,Activity,HeLa [12],Active
same,Activity,Ca-Ski [13],Active
same,Activity,[14],Active
same,Activity,Ca-Ski [15],Active
same,Activity,[16],Active
same,Activity,HeLa [17],Active
same,Activity,Ca-Ski [18],Active
same,Activity,HeLa [19],Active
same,Activity,Ca-Ski [1],17%
same,Activity,[20],3%
same,Activity,HeLa [21],13%
same,Activity,Ca-Ski [22],Dose-dependent effect
same,IC50,Ca-Ski [22],65 µM
same,IC50,[23],42 µM
same,Activity,ViBo [24],Dose-dependent effect
same,Activity,HeLa [25],Dose-dependent effect
same,IC50,HeLa [25],65 µM
same,Activity,[26],< 20%
same,Activity,[27],< 20%
same,Activity,[28],73.88%
same,Activity,[29],71.06%
same,Activity,[30],Non-toxic
